Our source for the viability and IC50 values is ChEMBL document CHEMBL4330167, “Chloraserrtone A, a Sesquiterpenoid Dimer from Chloranthus serratus” (J Nat Prod, 2019).

A short description of data set [1]: Cytotoxicity against mouse RAW264.7 cells assessed as cellular metabolic activity at 50 uM after 48 hrs by MTT assay relative to control. In kind it is ADME, cell-based. The following applies: read-out: Activity. The gist of the method:
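RAW264.7 cells at 5 × 10^4 cells/mL exposed to 50 μM test agent (DMSO solution) for 48 h. MTT then added at 5 mg/mL in sterile PBS for 4 h; formazan dissolved in DMSO and absorbance read at 490 nm. Triplicate treatments.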
On the technique in general: Tetrazolium dyes change colour on reduction, which living cells bring about.

For the next data set, the system named is RAW264.7. Kind of data set: Anti-inflammatory activity in mouse RAW264.7 cells assessed as inhibition of LPS-induced NO production preincubated for 30 mins followed by LPS stimulation and measured after 24 hrs by Griess reagent based colorimetric method. In kind it is functional, cell-based. In short, it runs like this: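 RAW264.7 murine macrophages in DMEM with 10% supplement, 37 °C, 5% CO2, grown 24 h before treatment. Test agents at several concentrations added 30 min before 1 μg/mL LPS (or no LPS). After 24 h, supernatant mixed with Griess reagents I and II; absorbance at 560 nm. IC50 derived only where cell activity at 50 μM stayed ≥50%. L-NIL as positive control.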
Background: Griess reagent forms a coloured azo dye with nitrite.

With `COC(=O)/C(C)=C1\C(=O)[C@H](O)[C@@]2(C)[C@@H]3C[C@@H]3[C@@]34CCC5=C6C3=C(C(=O)[C@H](O)[C@@]6(C)[C@@H]3C[C@H]53)[C@](C)(C(=O)OC)[C@@H]1[C@@]24O`, the viability at 48 h, 50 µM in data set [1] is less than 50%.

Broadly, the IC50 is the concentration at which inhibition is half-maximal. Regarding `COC(=O)/C(C)=C1\C(=O)[C@H](O)[C@]2(C)C3=C(C[C@@H]4[C@]5(OC(=O)C6=C5C[C@H]5[C@](O)(COC(=O)/C=C(\C)COC(=O)CCC(=O)OC6)[C@H]6C[C@H]6[C@]45C)[C@H]31)[C@H]1C[C@H]12` [SHIZUKAOL F], the IC50 with RAW264.7 was greater than 50 µM. Besides, the viability at 48 h, 50 µM in data set [1] worked out at 53.1%.

`COC(=O)/C(C)=C1\C(=O)[C@H](O)[C@]2(C)C3=C(C[C@@H]4[C@]5(OC(=O)C6=C5C[C@H]5[C@](O)(COC(=O)/C(C)=C/COC(=O)CCC(=O)OC6)[C@H]6C[C@H]6[C@]45C)[C@H]31)[C@H]1C[C@H]12` [SHIZUKAOL B]: the IC50 with RAW264.7 was greater than 50 µM. For the same compound, the viability at 48 h, 50 µM in data set [1] turned out to be 55.4%.

As for `COC(=O)/C(C)=C1\C(=O)[C@H](O)[C@]2(C)C3=C(C[C@@H]4[C@]5(OC(=O)C(CO)=C5C[C@H]5[C@H](COC(C)=O)[C@H]6C[C@H]6[C@]45C)[C@H]31)[C@H]1C[C@H]12`, the IC50 with RAW264.7 was 3.7 µM. In data set [1], the viability at 48 h, 50 µM was determined as 97%.

For `COC(=O)CCC(=O)OCC1=C2C[C@H]3[C@](O)(COC(=O)/C=C(\C)CO)[C@H]4C[C@H]4[C@]3(C)[C@@H]3CC4=C5[C@H](/C(=C(\C)C(=O)OC)C(=O)[C@H](O)[C@@]5(C)[C@@H]5C[C@H]45)[C@]23OC1=O`, in the data set on RAW264.7, the IC50 turned out to be 23.1 µM. The viability at 48 h, 50 µM in data set [1] was found to be 71.5%.

As for `C/C=C(\C)C(=O)OC[C@]1(O)[C@H]2C[C@H]2[C@]2(C)[C@@H]3CC4=C5[C@H](/C(=C(/C)C(=O)OC)C(=O)[C@H](O)[C@@]5(C)[C@@H]5C[C@H]45)[C@@]34OC(=O)C(COC(C)=O)=C4C[C@@H]12`, in data set [1], the viability at 48 h, 50 µM is less than 50%.

As to `CC1=C2C3=C4[C@](C)([C@@H]5C[C@@H]5[C@@]4(O)C[C@@H]4[C@]35OC(=O)C3=C5C[C@H]5[C@](O)(COC(=O)/C=C(\C)COC(=O)CCC(=O)OC3)[C@H]3C[C@H]3[C@]45C)[C@@H](O)[C@@]2(O)OC1=O`, the viability at 48 h, 50 µM in data set [1] is less than 50%.

For `CO[C@@]12OC(=O)C(C)=C1C1=C3[C@](C)([C@@H]4C[C@@H]4[C@@]3(O)C[C@@H]3[C@]14OC(=O)C1=C4C[C@H]4[C@](O)(COC(=O)/C(C)=C/COC(=O)CCC(=O)OC1)[C@H]1C[C@H]1[C@]34C)[C@H]2O`, in data set [1], the viability at 48 h, 50 µM was less than 50%.

Take `CC(=N)NCCCC[C@H](N)C(=O)O` [L-NIL]: in the data set with RAW264.7, the IC50 was found to be 7 µM. Further, the viability at 48 h, 50 µM in data set [1] is 93.3%.

For the compound `COC(=O)/C(C)=C1/C(=O)[C@H](O)[C@]2(C)C3=C(C[C@@H]4[C@]5(OC(=O)C6=C5C[C@H]5[C@](O)(COC(=O)/C(C)=C/COC(=O)CCC(=O)OC6)[C@H]6C[C@H]6[C@]45C)[C@H]31)[C@H]1C[C@H]12`, the IC50 in the data set with RAW264.7 amounted to 25.5 µM. The viability at 48 h, 50 µM in data set [1] was found to be 66.5%.

On to `C/C=C(\C)C(=O)OC[C@]1(O)[C@H]2C[C@H]2[C@]2(C)[C@@H]3C[C@@]4(O)C5=C(C6=C(C)C(=O)O[C@]6(O)[C@H](O)[C@@]5(C)[C@@H]5C[C@@H]54)[C@@]34OC(=O)C(COC(C)=O)=C4C[C@@H]12` [SARCANDROLIDE D], for which the viability at 48 h, 50 µM in data set [1] is less than 50%.

In the case of `CC1=C2C3=C4[C@@](C)(C(=O)[C@@]2(O)OC1=O)[C@@H]1C[C@@H]1[C@@]4(O)C[C@@H]1[C@]32OC(=O)C3=C2C[C@H]2[C@](O)(COC(=O)/C(C)=C/COC(=O)CCC(=O)OC3)[C@H]3C[C@H]3[C@]12C` [SPICACHLORANTIN B], the viability at 48 h, 50 µM in data set [1] is less than 50%.
